Calls of active or inactive are those of the source. No cut-off for these calls is given here.
Key:
Rattus norvegicus [1] = test: Antiallergic activity in the rat passive cutaneous anaphylaxis (PCA) model after intraperitoneal administration at a dose 5 mg/kg; format: functional; conditions: ip
Procedure, shortened: (§1)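 Rats passively sensitized by intradermal injection of antiserum dilutions at several back sites, 48 h before iv challenge with 1 mg ovalbumin in 1 mL saline with 0.25% Evans blue. Drug given ip as a suspension in 1% gum tragacanth/saline 10-15 min before challenge. Wheal diameter read 30 min later. Five rats per group. % inhibition taken against control minus extrapolated base value at the highest antiserum concentration. Student's t test.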

Rattus norvegicus [2] = test: Compound was tested for antiallergic activity in the rat passive cutaneous anaphylaxis (PCA) model after intraperitoneal administration at a dose 5 mg/kg; I denotes Inactive at 30 mg/kg; format: functional, organism-based; conditions: in the assay text read “Inactive at 5 mg/kg” for “Inactive at 30 mg/kg”; procedure, shortened: as §1
Rattus norvegicus [3] = test: Compound was tested for antiallergic activity in the rat passive cutaneous anaphylaxis (PCA) model after intraperitoneal administration at a dose 10 mg/kg; format: functional; conditions: ip; procedure, shortened: as §1

SMILES: Cc1cc2c(=O)n3cc(C(=O)Nc4nn[nH]n4)ccc3nc2s1
- inhibition in vivo at 5 mg/kg (Rattus norvegicus [1]): 25%

SMILES: O=c1c2cscc2nc2ccc(-c3nnn[nH]3)cn12
- inhibition in vivo at 5 mg/kg (Rattus norvegicus [1]): 100%

SMILES: Cc1cc2nc3ccc(-c4nnn[nH]4)cn3c(=O)c2s1
- inhibition in vivo at 5 mg/kg (Rattus norvegicus [1]): 51%

SMILES: Cc1sc(C)c2c(=O)n3cc(-c4nnn[nH]4)ccc3nc12
- inhibition in vivo at 5 mg/kg (Rattus norvegicus [1]): 47%

SMILES: Cc1cc2nc3ccc(C(=O)Nc4nn[nH]n4)cn3c(=O)c2s1
- inhibition in vivo at 5 mg/kg (Rattus norvegicus [1]): 21%

SMILES: O=c1c2c(nc3ccc(-c4nnn[nH]4)cn13)CSC2
- inhibition in vivo at 5 mg/kg (Rattus norvegicus [1]): 100%

SMILES: Cc1cc2c(=O)n3cc(C(=O)O)ccc3nc2s1
- inhibition in vivo at 5 mg/kg (Rattus norvegicus [1]): 100%

SMILES: O=C(Nc1nn[nH]n1)c1ccc2nc3ccsc3c(=O)n2c1
- inhibition in vivo at 5 mg/kg (Rattus norvegicus [1]): 100%

SMILES: O=C(O)c1ccc2nc3c(c(=O)n2c1)SCC3
- inhibition in vivo at 5 mg/kg (Rattus norvegicus [1]): 46%

SMILES: O=C(O)c1ccc2nc3cscc3c(=O)n2c1
- inhibition in vivo at 5 mg/kg (Rattus norvegicus [1]): 41%

SMILES: O=C(Nc1nn[nH]n1)c1ccc2nc3c(c(=O)n2c1)CSC3
- inhibition in vivo at 5 mg/kg (Rattus norvegicus [1]): 33%

SMILES: O=C(Nc1nn[nH]n1)c1ccc2nc3cscc3c(=O)n2c1
- inhibition in vivo at 5 mg/kg (Rattus norvegicus [1]): 49%

SMILES: Cc1cc2nc3ccc(C(=O)O)cn3c(=O)c2s1
- inhibition in vivo at 5 mg/kg (Rattus norvegicus [1]): 61%

SMILES: O=c1c2c(nc3ccc(-c4nnn[nH]4)cn13)CCS2
- inhibition (Rattus norvegicus [2]): inactive

SMILES: O=C(O)c1ccc2nc3ccsc3c(=O)n2c1
- inhibition in vivo at 5 mg/kg (Rattus norvegicus [1]): 28%

SMILES: O=C(O)c1ccc2nc3c(c(=O)n2c1)CSC3
- inhibition (Rattus norvegicus [2]): inactive

SMILES: O=c1c2sccc2nc2ccc(-c3nnn[nH]3)cn12
- inhibition in vivo at 5 mg/kg (Rattus norvegicus [1]): 70%

SMILES: Cc1sc(C)c2c(=O)n3cc(C(=O)O)ccc3nc12
- inhibition in vivo at 5 mg/kg (Rattus norvegicus [1]): 70%

SMILES: O=C(O)c1cc(=O)c2c(OCC(O)COc3cccc4oc(C(=O)O)cc(=O)c34)cccc2o1 [CROMOLYN SODIUM]
- inhibition in vivo at 10 mg/kg (Rattus norvegicus [3]): 89%

SMILES: Cc1sc(C)c2c(=O)n3cc(C(=O)Nc4nn[nH]n4)ccc3nc12
- inhibition in vivo at 5 mg/kg (Rattus norvegicus [1]): 50%

SMILES: Cc1cc2c(=O)n3cc(-c4nnn[nH]4)ccc3nc2s1
- inhibition in vivo at 5 mg/kg (Rattus norvegicus [1]): 100%
